# Experimental data from ChEMBL document CHEMBL4706633, “Design, Synthesis, and Biological Evaluation of a Series of Oxazolone Carboxamides as a Novel Class of Acid Ceramidase Inhibitors” (J Med Chem, 2020).
# Calls of active or inactive are those of the source. No cut-off for these calls is given here.
# Columns and labels:
# Acid ceramidase [1] = target: T1, Acid ceramidase (Homo sapiens, UniProt Q13510); assay: Inhibition of acid ceramidase in human HL-60 cell lysates; format: subcellular
# T1 sequence (Q13510 whole entry): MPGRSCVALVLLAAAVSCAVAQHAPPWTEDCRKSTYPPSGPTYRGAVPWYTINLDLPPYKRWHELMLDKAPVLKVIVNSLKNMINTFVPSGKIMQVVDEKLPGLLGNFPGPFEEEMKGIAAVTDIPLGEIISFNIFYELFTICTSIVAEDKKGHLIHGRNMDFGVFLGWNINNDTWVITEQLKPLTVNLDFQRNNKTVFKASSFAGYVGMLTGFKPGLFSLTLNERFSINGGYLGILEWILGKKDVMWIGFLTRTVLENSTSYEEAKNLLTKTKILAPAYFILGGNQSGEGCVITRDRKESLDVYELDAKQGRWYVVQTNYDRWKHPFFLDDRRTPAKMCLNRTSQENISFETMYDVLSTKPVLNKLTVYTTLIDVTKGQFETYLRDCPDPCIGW
# Acid ceramidase [2] = target: T1, Acid ceramidase; assay: Inhibition of acid ceramidase in human HaCaT cell lysates; format: subcellular
# [3] = target: T2, Acid ceramidase (Homo sapiens) (UniProt Q13510); assay: Inhibition of human acid ceramidase at 10 uM using N-lauroyl ceramide incubated for 1 hr by LC/MS analysis relative to control
# T2 sequence (whole entry): T1 sequence (Q13510 whole entry)
# Acid ceramidase [4] = target: T1, Acid ceramidase; assay: Inhibition of human acid ceramidase using Rbm14-12 fluorogenic substrate incubated for 1 hr by fluorescence assay
# [5] = Kinetic solubility in pH 7.4 PBS buffer at 250 uM incubated for 1 hr by UPLC/MS analysis; format: physicochemical; conditions: read-out: Kinetic_solubility
# In short: (§1)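 Kinetic aqueous solubility was measured in PBS, pH 7.4. Metabolic stability was measured as t1/2 in mouse plasma and mouse liver microsomes, with microsomal data also given as % compound remaining at 1 h. Values are means of at least two independent experiments, each in two technical replicates.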
# [6] = Half life in mouse plasma at 2 uM by LC/MS-MS analysis; format: ADME, cell-free; in short: as §1
# [7] = Stability in mouse plasma at 2 uM after 120 mins by LC/MS-MS analysis; format: ADME, cell-free; conditions: read-out: Stabilty
# [8] = Half life in mouse liver microsomes at 4.6 uM in presence of NADPH by LC/MS-MS analysis; format: ADME, Microsome; in short: as §1
# [9] = Stability in mouse liver microsomes at 4.6 uM in presence of NADPH after 60 mins by LC/MS-MS analysis; format: ADME, Microsome; conditions: read-out: Stabilty; in short: as §1
# Acid ceramidase [10] = target: T1, Acid ceramidase; assay: Inhibition of human acid ceramidase
# [11] = target: T2, Acid ceramidase (Homo sapiens); assay: Inhibition of human acid ceramidase at 1 to 10 uM using N-lauroyl ceramide incubated for 1 hr by LC/MS analysis; conditions: dose 1-10 µM
# [12] = target: T2, Acid ceramidase (Homo sapiens); assay: Inhibition of human acid ceramidase using Rbm14-12 fluorogenic substrate incubated for 1 hr by fluorescence assay
# [13] = Half life in pH 7 0.01M PBS buffer at 2 uM by LC/MS-MS analysis; format: physicochemical
# [14] = target: T2, Acid ceramidase (Homo sapiens); assay: Irreversible covalent inhibition of human acid ceramidase using N-lauroyl ceramide incubated for 1 hr by LC/MS analysis
# Acid ceramidase [15] = target: T1, Acid ceramidase; assay: Inhibition of acid ceramidase in human SK-OV-3 cell lysates; format: subcellular
# [16] = target: T2, Acid ceramidase (Homo sapiens); assay: Inhibition of acid ceramidase in human NCI-H460 cells at 25 uM relative to control; format: cell-based
# [17] = target: T2, Acid ceramidase (Homo sapiens); assay: Inhibition of human acid ceramidase at 5 uM using N-lauroyl ceramide incubated for 1 hr by LC/MS analysis relative to control
# [18] = Half life in mouse plasma; format: ADME, cell-free; in short: as §1
structure (smiles),measurement,setting,value
CCCCCCCCCCCCCC(=O)N[C@H](C)[C@@H](O)c1ccccc1,IC50,Acid ceramidase [1],> 500000 nM
same,IC50,Acid ceramidase [2],500000 nM
COCCCNC(=O)n1cc(-c2ccccc2)oc1=O,inhibition,[3],53%
O=c1[nH]cc(-c2ccccc2)o1,IC50,Acid ceramidase [4],Not Active
CN1CCC(c2cc(-c3cn(C(=O)NCCCCc4ccccc4)c(=O)o3)ccc2F)CC1,"solubility kinetic at 1 h, 250 µM",[5],30 µM
same,t1/2,[6],> 2 h
same,"remaining at 2 h, 2 µM",[7],80%
same,t1/2,[8],> 1 h
same,"remaining at 1 h, 4.6 µM",[9],70%
same,IC50,Acid ceramidase [4]; read-out: IC50,341 nM
CCCCCCCCCCCCCC(=O)NCC(O)c1ccccc1 (centres undefined),IC50,Acid ceramidase [10],1290 nM
CCCCCCNC(=O)n1cc(Cl)c(=O)n(C(=O)OCC(C)C)c1=O,IC50,Acid ceramidase [10],12.8 nM
Cc1oc(=O)n(C(=O)NCCCCc2ccccc2)c1-c1ccccc1,IC50,Acid ceramidase [4]; read-out: IC50,42 nM
CCCCCCCC/C=C\CCCCCCCC(=O)NCCO [OLEOYLETHANOLAMIDE],IC50,Acid ceramidase [10],500000 nM
CCCCCNC(=O)n1cc(-c2ccccc2)oc1=O,"solubility kinetic at 1 h, 250 µM",[5],< 1 µM
same,t1/2,[6],> 2 h
same,"remaining at 2 h, 2 µM",[7],60%
same,t1/2,[8],< 0.083 h
same,IC50,Acid ceramidase [4]; read-out: IC50,39 nM
Cn1nc(-c2cn(C(=O)NCCCCc3ccccc3)c(=O)o2)c2ccccc21,IC50,Acid ceramidase [4]; read-out: IC50,92 nM
CC(C)CNC(=O)n1cc(-c2ccc(F)cc2C2CCN(C)CC2)oc1=O,inhibition,[3],38%
O=C(NCCCCc1ccccc1)N1C[C@@H](c2ccccc2)OC1=O,inhibition,[11],inactive
CCCCCNC(=O)n1cc(-c2ccc(F)c(C3CCN(C)CC3)c2)oc1=O,IC50,Acid ceramidase [4]; read-out: IC50,1920 nM
O=C(NCCCCc1ccccc1)n1cc(-c2ccc(Cl)cc2)oc1=O,IC50,Acid ceramidase [4]; read-out: IC50,83 nM
O=C(NCCCCc1ccccc1)n1cc(-c2ccc(F)cc2)oc1=O,"solubility kinetic at 1 h, 250 µM",[5],< 1 µM
same,t1/2,[6],1.5 h
same,t1/2,[8],1 h
same,IC50,Acid ceramidase [4]; read-out: IC50,185 nM
CN1CCC(c2cc(F)ccc2-c2cn(C(=O)NCCCCc3ccccc3)c(=O)o2)CC1,"solubility kinetic at 1 h, 250 µM",[5],60 µM
same,t1/2,[6],> 2 h
same,"remaining at 2 h, 2 µM",[7],54%
same,t1/2,[8],> 1 h
same,"remaining at 1 h, 4.6 µM",[9],51%
same,IC50,Acid ceramidase [4]; read-out: IC50,337 nM
CN1CCC(c2cc(F)ccc2-c2c[nH]c(=O)o2)CC1,inhibition,[12],inactive
CCCCCNC(=O)n1c(-c2ccccc2)coc1=O,IC50,Acid ceramidase [4]; read-out: IC50,25 nM
O=C(NCCCCc1ccccc1)n1cc(-c2ccncc2)oc1=O,"solubility kinetic at 1 h, 250 µM",[5],< 1 µM
same,t1/2,[6],0.5 h
same,t1/2,[8],> 1 h
same,"remaining at 1 h, 4.6 µM",[9],75%
same,IC50,Acid ceramidase [4]; read-out: IC50,18 nM
O=C(NCCCCc1ccccc1)n1cc(-c2ccccc2)oc1=O,half-life at 2 µM,[13],> 12 h
same,inhibition,[14],Dose-dependent effect
same,"solubility kinetic at 1 h, 250 µM",[5],< 1 µM
same,t1/2,[6],< 0.083 h
same,t1/2,[8],0.667 h
same,IC50,Acid ceramidase [4]; read-out: IC50,90 nM
O=C(NCCCCc1ccccc1)n1c(-c2ccccc2)coc1=O,half-life at 2 µM,[13],0.167 h
N=C(N)Nc1ccc(CC(=O)Oc2ccc(-c3ccccc3)cc2)cc1,IC50,Acid ceramidase [10],52000 nM
CCCCCCCCCCCCCCC[C@@H](O)[C@H](CO)NC(=O)CBr,IC50,Acid ceramidase [10],52 nM
O=C(NCCCCc1ccccc1)n1cc(-c2cnc3ccccc3n2)oc1=O,IC50,Acid ceramidase [4]; read-out: IC50,37 nM
COc1cccc(-c2cn(C(=O)NCCCCc3ccccc3)c(=O)o2)c1,"solubility kinetic at 1 h, 250 µM",[5],< 1 µM
same,t1/2,[6],> 2 h
same,"remaining at 2 h, 2 µM",[7],64%
same,t1/2,[8],0.5 h
same,IC50,Acid ceramidase [4]; read-out: IC50,341 nM
O=C(NCCCCc1ccccc1)n1cc(-c2cscn2)oc1=O,IC50,Acid ceramidase [4]; read-out: IC50,44 nM
CCOCCNC(=O)n1cc(-c2ccccc2)oc1=O,"solubility kinetic at 1 h, 250 µM",[5],20 µM
same,t1/2,[6],1.33 h
same,t1/2,[8],< 0.083 h
same,IC50,Acid ceramidase [4]; read-out: IC50,2040 nM
CC(C)CNC(=O)n1cc(-c2ccccc2)oc1=O,"solubility kinetic at 1 h, 250 µM",[5],< 1 µM
same,t1/2,[6],> 2 h
same,"remaining at 2 h, 2 µM",[7],70%
same,t1/2,[8],0.833 h
same,IC50,Acid ceramidase [4]; read-out: IC50,1700 nM
COc1ccc(/C=C/C(=O)c2c(-c3ccccc3)c3ccccc3[nH]c2=O)cc1,IC50,Acid ceramidase [10],28000 nM
same,IC50,Acid ceramidase [15],28000 nM
same,inhibition,[16],44%
CN(CCCCc1ccccc1)C(=O)n1cc(-c2ccccc2)oc1=O,inhibition,[11],inactive
O=C(CCCCCc1ccccc1)n1cc(-c2ccccc2)oc1=O,inhibition,[11],inactive
Cc1c(-c2ccccc2)oc(=O)n1C(=O)NCCCCc1ccccc1,IC50,Acid ceramidase [4]; read-out: IC50,69 nM
COc1cc(-c2cn(C(=O)NCCCCc3ccccc3)c(=O)o2)ccc1F,"solubility kinetic at 1 h, 250 µM",[5],< 1 µM
same,t1/2,[6],> 2 h
same,"remaining at 2 h, 2 µM",[7],64%
same,t1/2,[8],> 1 h
same,"remaining at 1 h, 4.6 µM",[9],74%
same,IC50,Acid ceramidase [4]; read-out: IC50,80 nM
COc1ccc(-c2cn(C(=O)NCCCCc3ccccc3)c(=O)o2)cc1,IC50,Acid ceramidase [4]; read-out: IC50,400 nM
O=C(NCCCCc1ccccc1)n1c(-c2ccc(Cl)cc2)coc1=O,IC50,Acid ceramidase [4]; read-out: IC50,5 nM
O=C(NCCCCc1ccccc1)N1C[C@H](c2ccccc2)OC1=O,inhibition,[11],inactive
O=C(NCCCCc1ccccc1)n1cc(-c2ccccn2)oc1=O,"solubility kinetic at 1 h, 250 µM",[5],< 1 µM
same,t1/2,[6],0.667 h
same,t1/2,[8],0.167 h
same,IC50,Acid ceramidase [4]; read-out: IC50,25 nM
O=C(NCCCCc1ccccc1)n1cc(-c2cnccn2)oc1=O,"solubility kinetic at 1 h, 250 µM",[5],< 1 µM
same,t1/2,[6],0.667 h
same,t1/2,[8],1 h
same,IC50,Acid ceramidase [4]; read-out: IC50,32 nM
CN1CCC(c2cn(C(=O)NCCCCc3ccccc3)c(=O)o2)CC1,IC50,Acid ceramidase [4]; read-out: IC50,1400 nM
CC(C)CNC(=O)n1cc(-c2ccc(F)c(C3CCN(C)CC3)c2)oc1=O,inhibition,[3],26%
O=C(NCCCCc1ccccc1)n1cc(-c2nccs2)oc1=O,IC50,Acid ceramidase [4]; read-out: IC50,59 nM
COc1ccccc1-c1cn(C(=O)NCCCCc2ccccc2)c(=O)o1,IC50,Acid ceramidase [4]; read-out: IC50,177 nM
O=C(Nc1ccccc1)n1cc(-c2ccccc2)oc1=O,inhibition,[17],20%
O=C(OCCCCc1ccccc1)n1cc(-c2ccccc2)oc1=O,inhibition,[11],inactive
CCCCCCNC(=O)n1cc(F)c(=O)n(C(=O)OCC(C)C)c1=O,IC50,Acid ceramidase [10],7.7 nM
CCC(C)NC(=O)n1cc(-c2ccccc2)oc1=O (racemic),inhibition,[3],21%
CN1CCC(c2cccc(-c3cn(C(=O)NCCCCc4ccccc4)c(=O)o3)c2)CC1,"solubility kinetic at 1 h, 250 µM",[5],70 µM
same,t1/2,[6],> 2 h
same,"remaining at 2 h, 2 µM",[7],73%
same,t1/2,[8],0.5 h
same,IC50,Acid ceramidase [4]; read-out: IC50,153 nM
O=C(NCCCCc1ccccc1)n1cc(-c2cccnc2)oc1=O,"solubility kinetic at 1 h, 250 µM",[5],< 1 µM
same,t1/2,[6],1 h
same,t1/2,[8],> 1 h
same,"remaining at 1 h, 4.6 µM",[9],55%
same,IC50,Acid ceramidase [4]; read-out: IC50,70 nM
CCCCCCNC(=O)n1nc(C)cc1C(F)(F)F,IC50,Acid ceramidase [10],14 nM
same,half-life,[18],9 min
